Experimental data: ChEMBL document CHEMBL4359872, “Identification of potent triazolylpyridine nicotinamide phosphoribosyltransferase (NAMPT) inhibitors bearing a 1,2,3-triazole tail group” (Eur J Med Chem, 2019)
pEC50, pIC50: −log10 of the molar value. In brackets after ≈: the same amount, converted by molar mass. Activity calls are given as the source filed them. The calls are words filed in the database; no cut-off is given here.

Experiments:
[1] = Drug metabolism in Wistar Han rat liver microsomes assessed as aliphatic hydroxylation of paraffin linker at 50 uM measured after 60 mins […] by LC-ESI/MS analysis; type: ADME, Microsome; details: 1 h
[2] = Thermodynamic solubility of compound in water after 24 hrs by LC-UV based shake flask method; type: physicochemical; details: buffer
Procedure, shortened: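 Thermodynamic water solubility measured by saturation shake flask, with the concentration of the saturated solution reported.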

Lymphocyte [3] = experiment: Genotoxicity in human primary lymphocytes in presence of S9 fraction by GreenScreen assay; type: toxicity, cell-based
[4] = Drug metabolism in human liver microsomes assessed as oxidative N-dealkylation at 50 uM measured after 60 mins […] by LC-ESI/MS analysis; type: ADME, Microsome; details: 1 h
[5] = Drug metabolism in human liver microsomes assessed as aliphatic hydroxylation of paraffin linker at 50 uM measured after 60 mins […] by LC-ESI/MS analysis; type: ADME, Microsome; details: 1 h
[6] = Drug metabolism in Wistar Han rat liver microsomes assessed as oxidative N-dealkylation at 50 uM measured after 60 mins […] by LC-ESI/MS analysis; type: ADME, Microsome; details: 1 h
[7] = Drug metabolism in Wistar Han rat liver microsomes assessed as pyridine N-oxidation at 50 uM measured after 60 mins […] by LC-ESI/MS analysis; type: ADME, Microsome; details: 1 h
TK6 [8] = experiment: Genotoxicity in human TK6 cells in presence of S9 fraction by GreenScreen assay; type: toxicity, cell-based
Lymphocyte [9] = experiment: Genotoxicity in human primary lymphocytes assessed as induction of DNA damage up to 1000 uM by GreenScreen assay; type: toxicity, cell-based
TK6 [10] = experiment: Genotoxicity in human TK6 cells assessed as induction of DNA damage up to 1000 uM by GreenScreen assay; type: toxicity, cell-based
[11] = Kinetic aqueous solubility of the compound in 80:20 PBS/acetonitrile solution at 200 uM by HTS assay; type: physicochemical; details: buffer
[12] = Drug metabolism in human liver microsomes assessed as pyridine N-oxidation at 50 uM measured after 60 mins […] by LC-ESI/MS analysis; type: ADME, Microsome; details: 1 h
[13] = Cytotoxicity against human SH-SY5Y cells assessed as cell viability at 1 uM measured after 48 hrs by MTT assay relative to control; type: cell-based; details: read-out: Activity
SH-SY5Y [14] = experiment: Cytotoxicity against human SH-SY5Y cells measured after 48 hrs by MTT assay; type: cell-based
[15] = molecular target: Nicotinamide phosphoribosyltransferase (Mus musculus, UniProt Q99KQ4); experiment: Inhibition of recombinant mouse wild-type NAMPT expressed in bacterial expression system using PRPP as substrate in presence of mouse NMNAT-3 measured for 1 hr by fluorescence assay
Procedure, shortened: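 In vitro NAMPT enzymatic assay run as concentration-response curves, with IC50 derived from the curves. Mean ± SD of three independent experiments (n = 6).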

TK6 [16] = experiment: Genotoxicity in human TK6 cells assessed as induction of DNA damage up to 500 uM by GreenScreen assay; type: toxicity, cell-based
[17] = Permeability across apical side to basolateral side in human Caco2 cells at 30 uM after 4 hrs by HPLC analysis; type: ADME, cell-based; details: caco-2, 4 h
Procedure, shortened: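 Caco-2 monolayer used to measure apical-to-basal transfer, reported as % permeability and Papp. Terbutaline served as the positive control; n = 3.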

4T1 [18] = experiment: Antitumor activity against mouse 4T1 cells implanted in BALB/c mouse assessed as reduction in tumour volume at 10 mg/kg, ip bid for 12 days by vernier caliper method; type: functional, organism-based
Procedure, shortened: (§1)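 Tumour cells implanted in the mammary gland. Dosing began at day 14, once tumours were palpable, after randomization into vehicle and treated groups of 4 mice each. Compound given intraperitoneally at 10 mg/kg twice a day for 12 consecutive days. Data are means of two independent experiments.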

[19] = Toxicity in Crl:CD Sprague-Dawley rat retina at 100 mg/kg, ip administered once daily for 5 days by hematoxylin and eosin staining based microscopic analysis; type: organism-based; details: in vivo, 120 h
[20] = Toxicity in Crl:CD Sprague-Dawley rat heart assessed as interstitial expansion at 100 mg/kg, ip administered once daily for 5 days by hematoxylin and eosin staining based microscopic analysis; type: organism-based; details: in vivo, 120 h
[21] = Clearance in BALB/c mouse at 10 mg/kg, iv administered as single dose measured after 24 hrs by LC-ESI/MS analysis; type: ADME, organism-based; details: in vivo
Procedure, shortened: (§2)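 Mice given a single 10 mg/kg i.v. injection; serial blood sampling, then half-life, clearance and volume of distribution derived.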

[22] = Kinetic aqueous solubility of the compound in 80:20 PBS/acetonitrile solution at 200 to 500 uM by HTS assay; type: physicochemical; details: read-out: Kinetic_solubility
[23] = Metabolic stability in human liver microsomes assessed as parent compound remaining at 50 uM […] for 60 mins by LC-ESI/MS analysis; type: ADME, Microsome; details: read-out: Stability
[24] = Metabolic stability in Wistar Han rat liver microsomes assessed as parent compound remaining at 50 uM […] for 60 mins by LC-ESI/MS analysis; type: ADME, Microsome; details: read-out: Stability
[25] = Toxicity in Crl:CD Sprague-Dawley rat heart assessed as increase in cardiomyocytes cytoplasmic vacuolation at 100 mg/kg, ip administered once daily for 5 days by hematoxylin and eosin staining based microscopic analysis; type: organism-based; details: in vivo, 120 h
[26] = Half-life in BALB/c mouse at 10 mg/kg, iv administered as single dose measured after 24 hrs by LC-ESI/MS analysis; type: ADME, organism-based; details: in vivo; procedure, shortened: as §2
TK6 [27] = experiment: Genotoxicity in human TK6 up to 1 mM in presence of S9 fraction by GreenScreen assay; type: toxicity, cell-based
4T1 [28] = experiment: Antitumor activity against mouse 4T1 cells implanted in Balb/c mouse mouse assessed as inhibition of tumor metastasis at 10 mg/kg, ip bid for 12 days measured post last dose by crystal violet staining based thioguanine clonogenic assay; type: functional, organism-based; procedure, shortened: as §1
[29] = Toxicity in Crl:CD Sprague-Dawley rat heart assessed as hypereosinophilia at 100 mg/kg, ip administered once daily for 5 days by hematoxylin and eosin staining based microscopic analysis; type: organism-based; details: in vivo, 120 h
[30] = Volume of distribution in BALB/c mouse at 10 mg/kg, iv administered as single dose measured after 24 hrs by LC-ESI/MS analysis; type: ADME, organism-based; details: in vivo; procedure, shortened: as §2
Lymphocyte [31] = experiment: Genotoxicity in human primary lymphocytes up to 1 mM in presence of S9 fraction by GreenScreen assay; type: toxicity, cell-based
4T1 [32] = experiment: Antitumor activity against mouse 4T1 cells implanted in BALB/c mouse assessed as reduction in tumor weight at 10 mg/kg, ip bid for 12 days; type: functional, organism-based; procedure, shortened: as §1
[33] = AUC in BALB/c mouse at 10 mg/kg, iv administered as single dose measured after 24 hrs by LC-ESI/MS analysis; type: ADME, organism-based; design: time < 24 hr, dose 10 mg/kg, route intravenous; details: in vivo; procedure, shortened: as §2
Lymphocyte [34] = experiment: Genotoxicity in human primary lymphocytes assessed as induction of DNA damage up to 500 uM by GreenScreen assay; type: toxicity, cell-based
SH-SY5Y [35] = experiment: Cytotoxicity against human SH-SY5Y cells assessed as cell viability at 10 uM measured after 48 hrs by MTT assay relative to control; type: functional; details: read-out: Activity

Chain of Nicotinamide phosphoribosyltransferase (Q99KQ4 whole entry): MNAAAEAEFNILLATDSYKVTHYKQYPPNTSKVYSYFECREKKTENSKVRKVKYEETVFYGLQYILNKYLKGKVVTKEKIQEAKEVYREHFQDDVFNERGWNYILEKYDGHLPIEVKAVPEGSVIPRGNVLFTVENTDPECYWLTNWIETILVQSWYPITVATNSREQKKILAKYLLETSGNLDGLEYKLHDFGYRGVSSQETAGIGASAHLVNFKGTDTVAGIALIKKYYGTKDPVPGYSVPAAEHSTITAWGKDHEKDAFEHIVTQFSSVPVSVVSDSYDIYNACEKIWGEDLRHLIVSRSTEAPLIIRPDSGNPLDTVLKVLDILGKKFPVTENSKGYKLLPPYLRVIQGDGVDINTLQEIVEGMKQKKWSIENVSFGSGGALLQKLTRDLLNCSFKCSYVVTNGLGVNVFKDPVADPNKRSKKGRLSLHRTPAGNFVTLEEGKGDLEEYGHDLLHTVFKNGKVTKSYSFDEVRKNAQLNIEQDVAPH

Row | SMILES | pIC50 [15] | solubility kinetic [22] [µM] | viability at 48 h, 1 µM [13] [%] | pEC50 (SH-SY5Y [14]) | also measured
1 | O=C(NCCCCCCCn1cc(-c2cccnc2)nn1)c1ccccc1-c1ccccc1 | – | – | – | – | Drug metabolism [1]: Metabolite_Detected; Therm_solubility [2]: Soluble; LEC (Lymphocyte [3]): 125 µM; Drug metabolism [4]: Metabolite_Detected; Drug metabolism [5]: Metabolite_Detected; Drug metabolism [6]: Metabolite_Detected; Drug metabolism [7]: Metabolite_Detected; MTC (TK6 [8]): 125 µM; Activity (Lymphocyte [9]): Non-Toxic; Activity (TK6 [10]): Non-Toxic; Kinetic_solubility [11]: Soluble; Drug metabolism [12]: Metabolite_Detected
2 | O=C(NCCCCCCCn1cc(-c2cccnc2)nn1)c1ccccc1-c1cccnc1 | 7.55 | – | 15.1 | 7.44 | –
3 | O=C(O)c1ccc(-c2ccccc2C(=O)NCCCCCCCn2cc(-c3cccnc3)nn2)cc1 | < 6.30 | – | 22.5 | 6.65 | –
4 | O=C(O)c1cccc(-c2ccccc2C(=O)NCCCCCCCn2cc(-c3cccnc3)nn2)c1 | < 6.30 | – | 78.4 | < 6.30 | –

Continued, in another order:

Row | pIC50 [15] | solubility kinetic [22] [µM] | SMILES | viability at 48 h, 1 µM [13] [%] | pEC50 (SH-SY5Y [14]) | also measured
5 | 8.47 | 200 to 500 (≈ 86.1 to 215 µg/mL) | O=C(NCCCCCCCn1cc(-c2cccnc2)nn1)c1ccccc1-n1ccnn1 | 10.5 | 7.45 | Activity (TK6 [16]): Non-Toxic; permeability [17]: 10.6%; Activity (4T1 [18]): Active; Therm_solubility [2]: Soluble; Activity [19]: Non-Toxic; Activity [20]: Non-Toxic; clearance [21]: 103 mL/min/kg; remaining at 1 h, 50 µM [23]: 94%; remaining at 1 h, 50 µM [24]: 70%; Activity [25]: Non-Toxic; half-life [26]: 3.51 h; Activity (TK6 [27]): Non-Toxic; inhibition (4T1 [28]): Active; Activity [29]: Non-Toxic; Vd [30]: 31.3 L/kg; Activity (Lymphocyte [31]): Non-Toxic; Activity (4T1 [32]): Active; AUC at 24 h [33]: 1620 ng·h/mL; Activity (Lymphocyte [34]): Non-Toxic
6 | 7.30 | 200 to 500 (≈ 106 to 265 µg/mL) | O=C(NCCCCCCCn1cc(-c2cccnc2)nn1)c1ccccc1-n1cc(CN2CCOCC2)nn1 | 30 | < 6.30 | –
7 | 7.37 | – | O=C(NCCCCCCCn1cc(-c2cccnc2)nn1)c1ccccc1-c1c[nH]nn1 | 23.5 | 7.06 | –
8 | 7.60 | 200 to 500 (≈ 103 to 257 µg/mL) | O=C(NCCCCCCCn1cc(-c2cccnc2)nn1)c1ccccc1-n1cc(CN2CCCC2)nn1 | 88.9 | < 5.00 | viability at 10 µM (SH-SY5Y [35]): 61.9%
9 | 7.77 | 200 to 500 (≈ 106 to 264 µg/mL) | O=C(NCCCCCCCn1cc(-c2cccnc2)nn1)c1ccccc1-n1cc(CN2CCCCC2)nn1 | 15.9 | < 6.30 | –
10 | 7.69 | 200 to 500 (≈ 120 to 300 µg/mL) | CCOC(=O)C1CCN(Cc2cn(-c3ccccc3C(=O)NCCCCCCCn3cc(-c4cccnc4)nn3)nn2)CC1 | 14.1 | 7.21 | –
